Assay results from ChEMBL document CHEMBL1148329, “Synthesis and structure-activity studies on N-[5-(1H-imidazol-4-yl)-5,6,7,8-tetrahydro-1-naphthalenyl]methanesulfonamide, an imidazole-containing alpha(1A)-adrenoceptor agonist” (J Med Chem, 2004).

Legend:
[1] = molecular target: T1, Alpha-1A adrenergic receptor (Oryctolagus cuniculus) (UniProt O02824); assay: Efficacy relative to phenylephrine (PE) to constrict tissue containing the alpha-1A adrenergic receptor in rabbit urethra; format: functional, tissue-based
T1 sequence (whole entry): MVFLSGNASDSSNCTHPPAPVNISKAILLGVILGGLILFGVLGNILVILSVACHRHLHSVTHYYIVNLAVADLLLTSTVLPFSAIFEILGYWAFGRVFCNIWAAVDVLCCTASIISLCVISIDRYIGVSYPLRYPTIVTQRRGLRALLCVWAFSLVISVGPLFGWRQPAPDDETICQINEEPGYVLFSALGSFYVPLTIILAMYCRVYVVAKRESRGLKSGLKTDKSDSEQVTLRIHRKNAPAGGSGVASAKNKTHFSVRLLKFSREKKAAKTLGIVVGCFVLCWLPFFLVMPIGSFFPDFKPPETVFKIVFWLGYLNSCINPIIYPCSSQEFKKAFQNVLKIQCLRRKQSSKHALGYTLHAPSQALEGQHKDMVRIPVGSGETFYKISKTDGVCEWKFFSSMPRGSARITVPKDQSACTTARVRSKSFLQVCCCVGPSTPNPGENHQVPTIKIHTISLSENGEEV
In short: (§1)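 α1-agonist dose–response curves in isolated tissue: rabbit urethra (α1A), rat spleen (α1B), rat aorta (α1D). Agonist potency and efficacy read from the concentration–response curves.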

[2] = molecular target: T1, Alpha-1A adrenergic receptor (Oryctolagus cuniculus); assay: Functional agonism of the compounds to constrict tissue containing the alpha-1A adrenergic receptor in rabbit urethra; format: tissue-based; in short: as §1
[3] = molecular target: T2, Alpha-1D adrenergic receptor (Rattus norvegicus, UniProt P23944); assay: In vitro binding affinity towards alpha-1D adrenergic receptor of rat clone in radioligand binding assay
T2 sequence (P23944 whole entry): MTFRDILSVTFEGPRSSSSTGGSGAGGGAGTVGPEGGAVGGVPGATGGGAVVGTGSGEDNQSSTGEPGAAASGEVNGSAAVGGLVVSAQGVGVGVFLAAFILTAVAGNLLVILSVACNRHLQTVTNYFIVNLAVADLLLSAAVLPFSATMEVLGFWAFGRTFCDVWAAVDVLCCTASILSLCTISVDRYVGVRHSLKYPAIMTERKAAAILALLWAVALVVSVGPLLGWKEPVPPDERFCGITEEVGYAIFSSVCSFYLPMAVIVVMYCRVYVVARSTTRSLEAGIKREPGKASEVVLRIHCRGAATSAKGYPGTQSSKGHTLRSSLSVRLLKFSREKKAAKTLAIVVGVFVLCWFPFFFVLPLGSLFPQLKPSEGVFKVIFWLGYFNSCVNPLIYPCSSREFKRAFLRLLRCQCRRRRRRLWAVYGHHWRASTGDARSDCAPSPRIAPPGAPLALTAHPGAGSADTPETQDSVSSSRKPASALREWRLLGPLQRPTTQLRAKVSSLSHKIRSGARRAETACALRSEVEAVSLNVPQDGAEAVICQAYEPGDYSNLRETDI
In short: (§2)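 Radioligand binding at α1 subtypes: α1A from rat submaxillary gland, α1B hamster clone, α1D rat clone. Run essentially per an earlier method.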

[4] = molecular target: T3, Alpha-1B adrenergic receptor (Mesocricetus auratus, UniProt P18841); assay: In vitro binding affinity towards alpha-1B adrenergic receptor of hamster clone in radioligand binding assay; format: single protein; in short: as §2
T3 sequence (P18841 whole entry): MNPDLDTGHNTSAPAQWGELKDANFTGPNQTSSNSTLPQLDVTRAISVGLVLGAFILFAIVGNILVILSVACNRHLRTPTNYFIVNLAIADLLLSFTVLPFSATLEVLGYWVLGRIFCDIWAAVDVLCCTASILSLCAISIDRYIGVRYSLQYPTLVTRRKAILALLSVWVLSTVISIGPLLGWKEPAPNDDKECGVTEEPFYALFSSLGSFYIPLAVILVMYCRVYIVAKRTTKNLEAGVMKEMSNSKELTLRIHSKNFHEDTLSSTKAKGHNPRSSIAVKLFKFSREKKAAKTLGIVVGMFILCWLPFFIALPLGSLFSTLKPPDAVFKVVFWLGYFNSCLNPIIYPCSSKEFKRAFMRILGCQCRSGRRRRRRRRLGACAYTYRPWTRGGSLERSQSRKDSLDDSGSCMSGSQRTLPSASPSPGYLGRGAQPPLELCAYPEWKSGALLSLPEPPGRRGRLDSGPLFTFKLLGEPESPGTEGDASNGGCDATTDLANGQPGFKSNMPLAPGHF

[5] = molecular target: T4, Alpha-1A adrenergic receptor (Rattus norvegicus, UniProt P43140); assay: In vitro binding affinity towards alpha-1A adrenergic receptor of rat submaxillary gland in radioligand binding assay; in short: as §2
T4 sequence (P43140 whole entry): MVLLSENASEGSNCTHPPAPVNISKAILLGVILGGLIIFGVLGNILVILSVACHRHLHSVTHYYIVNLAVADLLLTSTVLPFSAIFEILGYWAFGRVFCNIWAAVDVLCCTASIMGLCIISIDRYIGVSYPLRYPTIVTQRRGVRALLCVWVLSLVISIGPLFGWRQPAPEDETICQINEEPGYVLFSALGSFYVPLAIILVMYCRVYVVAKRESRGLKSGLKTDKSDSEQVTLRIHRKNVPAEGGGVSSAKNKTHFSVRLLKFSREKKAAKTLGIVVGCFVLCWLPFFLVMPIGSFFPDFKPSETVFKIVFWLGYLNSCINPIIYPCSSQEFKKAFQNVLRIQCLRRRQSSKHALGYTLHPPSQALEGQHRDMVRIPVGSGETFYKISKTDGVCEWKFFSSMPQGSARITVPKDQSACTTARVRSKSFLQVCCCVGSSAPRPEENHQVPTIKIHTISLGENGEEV

[6] = test system: Canis familiaris; assay: Uroselectivity was determined by measuring effective dose required for 20 mmHg increase of mean arterial pressure (MAP) in vivo in dog; format: functional, Canis lupus familiaris, Artery
In short: (§3)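 Dog model recording intraurethral pressure (IUP) and mean arterial pressure (MAP) simultaneously. Increasing iv doses given, maximal effect of each dose taken. Doses giving a 5 mmHg rise in IUP (ED Δ5) or 20 mmHg rise in MAP (ED Δ20) were calculated, in nmol/kg ± SEM, n ≥ 4 (2 or 3 where footnoted).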

[7] = test system: Canis familiaris; assay: Uroselectivity was determined by measuring effective dose required for 5 mmHg increase of intraurethral pressure (IUP) in vivo in dog; format: functional, Canis lupus familiaris; in short: as §3
[8] = molecular target: Alpha adrenergic receptor 1A and 1B (Rattus norvegicus) (UniProt P15823+P43140); assay: Selectivity is ratio of pKi (binding affinity) of alpha-1B receptor to that of alpha-1A receptor.; format: protein assay
[9] = molecular target: Alpha adrenergic receptor 1A and 1D (Rattus norvegicus) (UniProt P23944+P43140); assay: Selectivity is ratio of pKi (binding affinity) of Alpha-1D to that of alpha1A; format: protein assay
[10] = organism: Canis familiaris; assay: Ratio of MAP ED delta20 to that of IUP ED delta5
[11] = molecular target: T5, Alpha-2A adrenergic receptor (Homo sapiens, UniProt P08913); assay: In vitro binding affinity towards alpha-2A adrenergic receptor of human clone in radioligand binding assay
T5 sequence (P08913 whole entry): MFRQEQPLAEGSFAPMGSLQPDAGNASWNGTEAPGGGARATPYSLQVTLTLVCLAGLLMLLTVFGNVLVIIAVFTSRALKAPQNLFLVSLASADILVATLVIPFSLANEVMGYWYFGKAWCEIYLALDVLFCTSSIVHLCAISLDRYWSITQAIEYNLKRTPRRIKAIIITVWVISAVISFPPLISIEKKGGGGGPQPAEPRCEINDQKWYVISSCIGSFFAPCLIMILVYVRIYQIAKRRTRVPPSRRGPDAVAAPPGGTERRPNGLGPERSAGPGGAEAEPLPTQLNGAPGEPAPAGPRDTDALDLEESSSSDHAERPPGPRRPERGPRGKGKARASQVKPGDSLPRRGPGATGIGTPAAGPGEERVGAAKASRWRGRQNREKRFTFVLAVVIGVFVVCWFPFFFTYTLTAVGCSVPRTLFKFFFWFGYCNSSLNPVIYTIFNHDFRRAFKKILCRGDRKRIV

[12] = molecular target: T6, Alpha-2B adrenergic receptor (Rattus norvegicus, UniProt P19328); assay: In vitro binding affinity towards alpha-2B adrenergic receptor of rat neonatal lung in radioligand binding assay
T6 sequence (P19328 whole entry): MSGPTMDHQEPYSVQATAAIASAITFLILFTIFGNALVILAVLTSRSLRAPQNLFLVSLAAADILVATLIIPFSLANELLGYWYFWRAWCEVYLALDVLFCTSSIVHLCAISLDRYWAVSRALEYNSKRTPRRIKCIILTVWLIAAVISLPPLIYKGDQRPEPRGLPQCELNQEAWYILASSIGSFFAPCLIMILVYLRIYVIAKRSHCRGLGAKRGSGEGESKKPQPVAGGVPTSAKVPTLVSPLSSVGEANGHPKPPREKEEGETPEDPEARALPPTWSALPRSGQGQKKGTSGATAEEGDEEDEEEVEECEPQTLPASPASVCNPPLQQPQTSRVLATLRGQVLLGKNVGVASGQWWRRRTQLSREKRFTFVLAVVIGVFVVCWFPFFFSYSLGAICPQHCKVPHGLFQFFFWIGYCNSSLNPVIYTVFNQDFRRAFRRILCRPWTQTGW

[13] = molecular target: T7, Alpha-2A adrenergic receptor (Rattus norvegicus) (UniProt P22909); assay: Efficacy relative to clonidine to constrict tissue containing the alpha-2A adrenergic receptor in rat prostatic vas deferens
T7 sequence (whole entry): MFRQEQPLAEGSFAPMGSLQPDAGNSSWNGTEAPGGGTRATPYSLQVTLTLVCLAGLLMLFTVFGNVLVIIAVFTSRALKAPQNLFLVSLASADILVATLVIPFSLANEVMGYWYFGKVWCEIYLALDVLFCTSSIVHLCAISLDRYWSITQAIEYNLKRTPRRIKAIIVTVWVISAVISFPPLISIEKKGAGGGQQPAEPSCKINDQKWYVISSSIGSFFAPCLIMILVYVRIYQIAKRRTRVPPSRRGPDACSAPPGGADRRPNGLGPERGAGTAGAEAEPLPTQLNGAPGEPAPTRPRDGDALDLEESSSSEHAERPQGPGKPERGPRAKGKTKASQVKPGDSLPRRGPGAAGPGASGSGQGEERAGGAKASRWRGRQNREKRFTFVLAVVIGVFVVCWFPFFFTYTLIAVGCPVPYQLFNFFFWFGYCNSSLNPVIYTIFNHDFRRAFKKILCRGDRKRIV

[14] = molecular target: T8, Alpha-1B adrenergic receptor (Rattus norvegicus) (UniProt P15823); assay: Functional agonism of the compounds to constrict tissue containing the alpha-1B adrenergic receptor in rat spleen; format: tissue-based
T8 sequence (whole entry): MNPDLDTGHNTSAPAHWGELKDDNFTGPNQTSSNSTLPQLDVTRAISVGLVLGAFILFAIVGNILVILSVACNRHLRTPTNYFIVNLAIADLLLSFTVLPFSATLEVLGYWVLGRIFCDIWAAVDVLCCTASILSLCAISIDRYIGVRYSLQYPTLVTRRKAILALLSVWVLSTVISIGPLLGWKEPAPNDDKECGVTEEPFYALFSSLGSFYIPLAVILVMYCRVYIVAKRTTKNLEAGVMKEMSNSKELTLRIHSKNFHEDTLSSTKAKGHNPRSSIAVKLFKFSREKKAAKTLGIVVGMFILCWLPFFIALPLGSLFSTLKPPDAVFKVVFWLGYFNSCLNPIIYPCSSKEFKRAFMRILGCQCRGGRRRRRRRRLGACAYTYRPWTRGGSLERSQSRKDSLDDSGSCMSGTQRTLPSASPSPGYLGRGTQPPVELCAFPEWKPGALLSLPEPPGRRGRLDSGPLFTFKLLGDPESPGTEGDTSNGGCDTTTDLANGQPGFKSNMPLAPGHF
In short: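 Agonist dose–response curves were run on isolated tissue: rabbit urethra for α1A, rat spleen for α1B, and rat aorta for α1D.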

[15] = molecular target: T8, Alpha-1B adrenergic receptor (Rattus norvegicus); assay: Efficacy relative to phenylephrine (PE) constriction of rat spleen containing alpha-1B adrenergic receptor; format: functional, tissue-based; in short: as §1

SMILES | Efficacy [1] [%] | pD2 [2] | Ki [3] [µM] | Ki [4] [µM] | Ki [5] [µM] | ED delta20 [6] [nM/kg] | ED delta5 [7] [nM/kg] | Selectivity [8] | Selectivity [9] | Ratio [10] | Ki [11] [µM] | Ki [12] [µM] | Efficacy [13] [%] | pD2 [14] | Efficacy [15] [%]
CS(=O)(=O)Nc1cccc2c1CCCC2C1=NCCN1 (stereo not given) | 87 | 6.19 | 4.27 | 7.41 | 0.457 | 9.2 | 11.9 | 20 | 9 | 1.1 | – | – | – | – | –
CCS(=O)(=O)Nc1cccc(Cc2c[nH]cn2)c1 | 80 | – | 0.275 | 0.891 | – | 80 | 12 | – | – | – | 0.17 | 0.977 | 34 | – | –
COc1ccc(NS(C)(=O)=O)c2c1C(c1c[nH]cn1)CCC2 (stereo not given) | 57 | 4.81 | > 10 | > 10 | – | 1850 | – | > 6 | > 6 | 2.6 | – | – | – | 4.74 | 26
CS(=O)(=O)Nc1cccc2c1OCCC2c1c[nH]cn1 (stereo not given) | 88 | – | – | – | – | 163.9 | – | – | – | – | – | – | – | – | 17
CS(=O)(=O)Nc1c(O)ccc2c1CCCC2c1c[nH]cn1 (stereo not given) | 104 | – | – | – | – | 0.16 | 0.18 | – | – | 1 | 0.0447 | 0.0479 | – | – | 94
CS(=O)(=O)Nc1cccc2c1CCCC2c1c[nH]cn1 (stereo not given) | 83 | – | – | – | – | 102.3 | – | – | – | – | 0.105 | 0.676 | 62 | – | –
CCS(=O)(=O)Nc1cc(Cl)cc2c1CCCC2c1c[nH]cn1 (stereo not given) | – | – | – | > 10 | 0.0457 | 47.7 | 19.1 | > 217 | 8 | 2.5 | – | – | – | – | –
CCS(=O)(=O)Nc1cccc2c1CCC2c1c[nH]cn1 (stereo not given) | 87 | – | – | – | – | 5.6 | 4.4 | – | – | – | – | 0.186 | 26 | – | –
CC(=O)Nc1cccc2c1CCCC2c1c[nH]cn1 (stereo not given) | 70 | – | – | – | – | 220 | – | – | – | – | – | 3.02 | 100 | – | 35
